Screens as filed in PubChem.
Efflux pump mplx – inhibitors of Candida efflux pumps in yeast, primary screen, S. cerevisiae, Nile Red, multiplex | actives 0.44% (n = 330,000) | inhibition, % at 10 µM | S. cerevisiae Candida pump triplex;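 active = plate passing quality check with inhibition over a set limit, or well fluorescence over plate mean plus 4 SD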;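 note: Nile Red retained in pooled yeast measured as flow cytometry median fluorescence; higher means more Nile Red kept so more efflux inhibition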
CSC inhib – cancer stem cell viability inhibitors, primary screen, luminescence; inhibition, % at 7.5 µM; cancer stem cell-like cells viability; actives 1.1% (n = 300,000); in the data active = inhibition above about 75%; tested in HMLE shEcad cells
T cruzi inh – inhibitors of intracellular T. cruzi growth, primary screen, luminescence, NIH3T3 host cells; T. cruzi beta-gal in NIH3T3, 90 h; inhibition, % (test concentration not listed); actives 1.4% (n = 300,000);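 active = mean inhibition across valid replicates above about 55%, limit read from the data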;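 note: signal also drops with host cell toxicity which is not excluded here; higher percent means less beta-gal luminescence so fewer parasites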
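compound dosing = single 50 nL compound addition per well in DMSO | material = NIH/3T3 host cells with β-galactosidase reporter T. cruzi | input = 5,000 host fibroblasts per well | timing = ≥90 h infection period, 3 h prior cell attachment | read-out basis = percent inhibition of parasite-derived β-gal signal | detection = GalScreen β-gal luminescence, detergent lysis, 60 min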
SUMO Mot1 rescue – yeast Mot1-301 growth rescue at high temperature, primary screen, SUMOylation pathway inhibitor project, S. cerevisiae, ATP luminescence, 38.5C; S. cerevisiae Mot1-301 growth rescue; percent above DMSO median, 100 means doubled; growth rescue, % at 18.8 µM; actives 1% (n = 320,000); AID 2716, 2010;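 active = every valid replicate shows activation above 250% relative to neutral control wells; inactive = the rest, any valid replicate at or below 250%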
WT yeast gro inh – growth inhibition of WT strain, primary screen, mitochondrial fusion inhibitor project, WT and mutant strains, chemical genetic; actives 2.1% (n = 190,000); inhibition, % at 10 µM; mitochondrial fusion phenotypic screen; in the data active = inhibition above about 58%; tested in S. cerevisiae
Beta cell apopt – inhibitors of cytokine-induced beta cell apoptosis, primary screen, luminescence. INS-1E cytokine-induced death, ATP luminescence, 48 h; percent of positive-control rescue, neutral wells zero. protection from apoptosis, % (test concentration not listed). actives 0.8% (n = 300,000);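 active = Every replicate reaches about 75%, or at least half do and their mean reaches it too, limit read from the data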;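 note: higher means more ATP so stronger rescue from cytokine killing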
Mot1 SUMO dose – growth restoration of Mot1-301 yeast on galactose, dose response, SUMO pathway inhibitor project, whole organism, S. cerevisiae, ATP luminescence, cherry-picked samples; S. cerevisiae Mot1-301 galactose growth, 24 h; -100 = growth of slx-deleted rescue strain; 2,300 tested, under 10 active; AID 493004, 2010; shares compounds with SUMO Mot1 rescue; growth activity, percent, % at 42 µM;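 active = Signal drops as the depositor expects, and the fitted half-maximal dose is no more than ten times the top valid tested dose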;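 note: more negative values mean stronger growth rescue toward the control strain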
Hits are given with their value; i = inactive; nt = not tested or not shown; + = active, no number. Hits are enriched below; roughly 4.8% of the tested compounds scored in any of these assays.

SMILES	Efflux pump mplx	CSC inhib	T cruzi inh	SUMO Mot1 rescue	WT yeast gro inh	Beta cell apopt	Mot1 SUMO dose
COc1ccc(Oc2c(C)oc3cc(OC(=O)N(C)C)ccc3c2=O)cc1	i	i	i	524	nt	i	i
O=c1oc2ccccc2c(O)c1[C@H]1c2ccc(O)cc2Oc2c1c(=O)oc1ccccc21	i	i	i	i	nt	i	nt
c1ccc2c(CN3CCOCC3)c[nH]c2c1	i	i	i	i	nt	nt	nt
COC(=O)C1=C(c2ccc(OC(F)(F)F)cc2)C[C@@H]2CC[C@H]1N2C(=O)N1CCCC1	i	i	nt	i	nt	i	nt
COC(=O)c1c(C)n(Cc2ccc3c(c2)OCO3)c2ccc(O)cc12	i	i	i	696	i	i	i
CCN(CC)P(=S)(c1c(C)nc2ccccn12)c1c(C)nc2ccccn12	i	i	i	i	i	i	nt
COC12CCC3(CC1C(C)(O)C(C)(C)C)[C@H]1Cc4ccc(O)c5c4[C@@]3(CCN1CC1CC1)C2O5 (stereo not given in full)	i	nt	nt	nt	nt	nt	nt
CCCC(CCC)C(=O)OC[N+](C)(C)CCOC(=O)C(O)(c1ccccc1)C1CCCC1 (stereo not given)	i	i	55	i	i	i	nt
COC(=O)C1=C(c2ccc(F)cc2OCc2ccccc2)C[C@@H]2CC[C@H]1N2C(=O)NCc1ccc2c(c1)OCO2	i	i	nt	i	nt	i	nt
CCOC(=O)C1(c2ccccc2)CCN(CCC(=O)Nc2ccccc2OC)CC1	i	i	i	378	nt	i	i
C=C1C(O)[C@@H]2O[C@]3(CC[C@H](/C=C/C(C)[C@@H]4CC(C)=CC5(O[C@H](C[C@@](C)(O)C(=O)O)CCC5O)O4)O3)CC[C@H]2O[C@@H]1C(O)CC(C)[C@H]1OC2(CCCCO2)CCC1C (stereo not given in full)	i	nt	nt	888	nt	85	i
c1ccc2nc(N3CCNCC3)ccc2c1	i	i	nt	i	nt	i	nt
CCOC(=O)c1c(C)n(Cc2ccc3c(c2)OCO3)c2ccc(O)cc12	i	i	i	i	i	i	nt
Cc1nc2ccccc2c(=O)n1/N=C/c1cc(Br)cc(Br)c1O	i	i	i	i	nt	nt	nt
OC1(c2ccc(F)cc2)CC2CCC(C1)N2Cc1nnnn1C1CCCCC1 (stereo not given)	i	i	i	674	i	i	i
Cc1cc(/C=C2\C(=O)NC(=O)N(c3ccccc3F)C2=O)c(C)n1-c1cc(C(=O)O)cc(C(=O)O)c1	i	i	i	737	nt	i	i
O=C1/C(=C/c2ccccc2)C[C@@]2(O)[C@H]3Cc4ccc(O)c5c4[C@@]2(CCN3CC2CC2)C1O5 (stereo not given in full)	i	nt	nt	nt	nt	nt	nt
O=c1ccc2c(O)c3ccoc3cc2o1	i	nt	nt	nt	nt	nt	nt
CC(C)C/C(=N/O)c1c[nH]c2ccccc12	i	i	i	572	i	i	i
CCCCn1c(O)c(C(C)=NCCCN(C)C)c(=O)[nH]c1=O	i	i	i	i	i	i	nt
Clc1ccc(Cn2ccnc2)cn1	i	i	i	i	i	i	nt
COc1ccc2c(c1)[C@@]13CCC=C[C@H]1[C@@H](C2)NCC3	i	i	nt	455	nt	i	i
CCOc1c(P(=S)(N(C)C)N(C)C)c(C)nn1-c1ccccc1	i	i	i	891	i	i	i
N=C(N)c1c(O)n(C2CCCCC2)c(=O)n(C2CCCCC2)c1=O	i	102	nt	i	96	i	nt
CCOP(=O)(OCC)c1cc(CC)ccc1O	i	i	i	+	nt	i	i
SMILES	Efflux pump mplx	CSC inhib	T cruzi inh	SUMO Mot1 rescue	WT yeast gro inh	Beta cell apopt	Mot1 SUMO dose
COc1cc(CC2(CCc3ccncc3)C(=O)NC(=O)NC2=O)cc(OC)c1OC	i	i	i	i	i	nt	nt
CC(=O)O[C@H]1CC[C@@]2(C)C(=CC(=O)C3C2CC[C@@]2(C)C3C[C@H](OC(C)=O)[C@@H]2OC(C)=O)C1 (stereo not given in full)	i	i	nt	i	nt	i	nt
CCCCn1c(O)c(C(CC)=NCCCN(C)C)c(=O)[nH]c1=O	i	i	57	i	i	i	nt
CCOC(C(=O)OCCCN(CC)CC)(c1ccccc1)c1ccccc1	i	i	i	510	i	i	i
C[N+](C)(C)CC(=O)Nc1ccc(Cl)cc1C(=O)c1ccccc1	i	i	i	415	i	i	i
COc1ccc(C2SCC(=O)Nc3c2c(=O)[nH]n3C2CCCCC2)cc1 (stereo not given)	i	i	i	824	i	i	i
O=[N+]([O-])NC1=NCCN1Cc1ccc(Cl)nc1	i	i	i	i	nt	i	nt
CN(C)C1(c2nnnn2-c2ccc(Cl)cc2)CCCCC1	i	i	i	737	i	nt	i
COc1ccc(-n2c(O)c(C(C)=NCCc3c[nH]c4ccccc34)c(=O)[nH]c2=O)cc1	i	i	i	i	nt	i	nt
COC(=O)[C@@H]1[C@@H](C(=O)OC)C2(c3ccccc3-c3ccccc32)N(c2ccc(Cl)cc2)N1C#N	i	i	56	427	i	i	i
CCN(CC)P(=O)(c1n(CC)cc[n+]1CC)N(CC)CC	i	i	i	i	i	i	nt
CCC1C(c2ccccc2)NC(c2ccccc2)CC1(O)c1ccc(F)cc1 (stereo not given)	i	i	i	683	nt	i	i
OCCN1C2CCC1CC(O)(c1ccc(F)cc1)C2 (stereo not given)	i	i	i	i	i	i	nt
CCOC(=O)c1cccc(-[n+]2c(-c3ccccc3)cc(-c3ccccc3)cc2-c2ccccc2)c1	i	i	i	i	nt	135	nt
CCC1CCCCN1CC(=O)c1ccc(OC(F)F)cc1 (stereo not given)	i	i	i	i	i	i	nt
